What was measured:
[1] = molecular target: T1, 5-hydroxytryptamine receptor 1A (Rattus norvegicus, UniProt P19327); assay: Displacement of [3H]8OH-DPAT from 5HT1A receptor in rat hippocampal membrane; assay type: cell membranes, Hippocampus
T1 sequence (P19327 whole entry): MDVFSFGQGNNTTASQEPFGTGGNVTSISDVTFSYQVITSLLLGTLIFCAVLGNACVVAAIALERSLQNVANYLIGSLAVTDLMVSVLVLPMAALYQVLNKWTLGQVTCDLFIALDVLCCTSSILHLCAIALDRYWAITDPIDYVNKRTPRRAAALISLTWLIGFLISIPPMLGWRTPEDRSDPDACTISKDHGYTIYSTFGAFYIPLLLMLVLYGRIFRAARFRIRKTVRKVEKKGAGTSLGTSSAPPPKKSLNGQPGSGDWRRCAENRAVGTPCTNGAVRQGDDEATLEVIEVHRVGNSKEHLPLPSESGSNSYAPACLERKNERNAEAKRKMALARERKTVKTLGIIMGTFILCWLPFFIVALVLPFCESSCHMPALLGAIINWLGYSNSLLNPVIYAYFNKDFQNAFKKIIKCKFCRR

D(2) dopamine receptor = D(2) dopamine receptor (Rattus norvegicus, UniProt P61169); assay: Displacement of [3H]spiroperidol from dopamine D2 receptor in rat striatal membrane; assay type: cell membranes, Striatum
[2] = molecular target: T2, Adrenergic receptor alpha-1 (Rattus norvegicus, UniProt P15823+P23944+P43140); assay: Displacement of [3H]prazosin from adrenergic alpha1 receptor in rat cortical membrane; assay type: cell membranes
T2 sequence (P15823 whole entry): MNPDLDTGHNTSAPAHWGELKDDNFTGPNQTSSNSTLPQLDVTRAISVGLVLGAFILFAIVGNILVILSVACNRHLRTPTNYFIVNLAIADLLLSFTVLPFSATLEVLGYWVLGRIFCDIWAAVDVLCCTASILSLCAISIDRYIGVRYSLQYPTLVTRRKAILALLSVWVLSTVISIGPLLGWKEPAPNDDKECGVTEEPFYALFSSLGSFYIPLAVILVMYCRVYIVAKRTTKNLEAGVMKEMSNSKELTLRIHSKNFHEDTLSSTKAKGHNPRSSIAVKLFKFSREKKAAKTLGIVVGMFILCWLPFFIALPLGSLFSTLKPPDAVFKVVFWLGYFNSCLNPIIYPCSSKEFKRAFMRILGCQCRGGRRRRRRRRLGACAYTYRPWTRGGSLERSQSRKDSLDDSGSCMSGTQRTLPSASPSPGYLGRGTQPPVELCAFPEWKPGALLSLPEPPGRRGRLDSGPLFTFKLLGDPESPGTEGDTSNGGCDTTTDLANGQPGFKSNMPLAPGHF
T2 sequence (P23944 whole entry): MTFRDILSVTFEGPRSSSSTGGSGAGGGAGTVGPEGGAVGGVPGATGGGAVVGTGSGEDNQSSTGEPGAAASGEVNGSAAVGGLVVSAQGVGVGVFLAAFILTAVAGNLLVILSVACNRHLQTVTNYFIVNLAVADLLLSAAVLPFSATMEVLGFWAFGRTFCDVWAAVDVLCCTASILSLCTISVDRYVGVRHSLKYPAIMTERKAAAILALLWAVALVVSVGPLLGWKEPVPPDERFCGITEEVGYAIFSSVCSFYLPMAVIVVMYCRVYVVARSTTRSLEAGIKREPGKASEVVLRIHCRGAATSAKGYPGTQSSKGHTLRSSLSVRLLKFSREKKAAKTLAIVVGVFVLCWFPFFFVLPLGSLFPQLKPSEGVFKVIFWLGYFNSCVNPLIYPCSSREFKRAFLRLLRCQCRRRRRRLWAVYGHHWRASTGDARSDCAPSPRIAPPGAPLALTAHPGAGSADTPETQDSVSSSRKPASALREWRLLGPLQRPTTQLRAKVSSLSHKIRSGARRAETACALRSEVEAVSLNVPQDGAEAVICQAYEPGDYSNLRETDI
T2 sequence (P43140 whole entry): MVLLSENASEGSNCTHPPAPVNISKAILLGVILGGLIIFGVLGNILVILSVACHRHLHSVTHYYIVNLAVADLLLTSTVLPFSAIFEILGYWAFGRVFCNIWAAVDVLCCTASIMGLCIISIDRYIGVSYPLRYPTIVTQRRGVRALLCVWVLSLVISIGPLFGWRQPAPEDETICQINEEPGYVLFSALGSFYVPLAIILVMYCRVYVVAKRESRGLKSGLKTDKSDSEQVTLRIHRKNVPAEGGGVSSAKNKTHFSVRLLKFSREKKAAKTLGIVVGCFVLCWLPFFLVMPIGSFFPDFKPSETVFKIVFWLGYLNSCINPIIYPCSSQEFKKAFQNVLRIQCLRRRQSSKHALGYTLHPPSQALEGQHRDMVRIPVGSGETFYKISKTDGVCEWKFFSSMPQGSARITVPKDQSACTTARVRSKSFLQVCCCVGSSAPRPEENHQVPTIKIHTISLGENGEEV

[3] = molecular target: T3, 3-beta-hydroxysteroid-Delta(8),Delta(7)-isomerase (Cavia porcellus, UniProt Q60490); assay: Displacement of [3H](-)-(S)-emopamil from EBP in guinea pig liver membrane; assay type: cell membranes
T3 sequence (Q60490 whole entry): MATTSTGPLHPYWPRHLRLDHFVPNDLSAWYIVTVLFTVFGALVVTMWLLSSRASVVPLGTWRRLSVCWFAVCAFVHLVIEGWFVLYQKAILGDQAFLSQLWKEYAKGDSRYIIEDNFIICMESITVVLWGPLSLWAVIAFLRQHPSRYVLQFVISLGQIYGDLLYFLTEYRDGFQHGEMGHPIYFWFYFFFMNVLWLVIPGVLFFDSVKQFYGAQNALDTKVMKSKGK
How it was run: (§1)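 Radioligand displacement run by previously published methods, EBP per Moebius and σ1/σ2 per Matsumoto. Tissues from male Dunkin guinea pigs and Wistar Hannover rats (250–300 g). IC50 from six to nine drug concentrations in two or three experiments, samples in duplicate.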

PC-3 [4] = assay: Cytotoxicity against human PC3 cells assessed as LDH release at 100 uM after 24 hrs relative to untreated control; assay type: functional
How it was run: (§2)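 PC-3 cells exposed to test compound for 24 h at 37 °C, 5% CO2. LDH release into the medium was measured fluorimetrically (ex 560/em 590 nm) after 10 min with substrate mix at room temperature, then stop solution. Total LDH taken from lysed untreated wells. % cytotoxicity = 100 × (treated medium LDH − background)/(total LDH − background).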

[5] = molecular target: Sigma non-opioid intracellular receptor 1 (Cavia porcellus, UniProt Q60492); assay: Displacement of [3H](+)-pentazocine from sigma 1 receptor in guinea pig brain membrane without cerebellum; assay type: cell membranes; how it was run: as §1
[6] = Displacement of [3H]-DTG from sigma 2-type opioid receptor in rat liver membrane in presence of (+)-pentazocine; assay type: cell membranes; how it was run: as §1
Cavia porcellus = species: Cavia porcellus; assay: Selectivity ratio of Ki for sigma 1 receptor in guinea pig brain membrane without cerebellum to Ki for EBP in guinea pig liver membrane; assay type: cell membranes
PC-3 [7] = assay: Antiproliferative activity against human PC3 cells expressing EBP after 48 hrs by MTT assay; assay type: functional, cell-based
How it was run: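 MTT read-out at 48 h in PC-3 cells grown in RPMI 1640 with 10% FBS, 2 mM glutamine, penicillin/streptomycin, 37 °C, 5% CO2. 10 000 cells/well seeded day 1, drugs added day 2 over 1–100 µM (150 or 300 µM for some references). Solvent controls included. MTT 0.5 mg/mL for 3 h, formazan dissolved in DMSO, absorbance at 570 and 630 nm.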

[8] = Selectivity ratio of Ki for sigma 2 receptor in rat liver membrane to Ki for EBP in guinea pig liver membrane; assay type: cell membranes
PC-3 [9] = assay: Antiproliferative activity against human PC3 cells expressing EBP at 100 uM after 48 hrs by MTT assay; assay type: functional; details: PC-3, 48 h
How it was run: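 PC-3 human prostate cancer cells grown in RPMI 1640 with 10% FBS, 2 mM glutamine and penicillin/streptomycin at 37 °C under 5% CO₂. Seeded at 10 000 cells/well, then dosed the next day with solvent (ethanol, DMSO) controls. Incubated 48 h. MTT 0.5 mg/mL added for 3 h at 37 °C, formazan dissolved in DMSO, absorbance read at 570 and 630 nm. Percent inhibition at 100 µM, n ≥ 2 separate experiments.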

PC-3 [10] = assay: Cytotoxicity against human PC3 cells assessed as LDH release after 24 hrs; assay type: functional, cell-based; details: PC-3, 24 h; how it was run: as §2

Sequence of D(2) dopamine receptor (P61169 whole entry): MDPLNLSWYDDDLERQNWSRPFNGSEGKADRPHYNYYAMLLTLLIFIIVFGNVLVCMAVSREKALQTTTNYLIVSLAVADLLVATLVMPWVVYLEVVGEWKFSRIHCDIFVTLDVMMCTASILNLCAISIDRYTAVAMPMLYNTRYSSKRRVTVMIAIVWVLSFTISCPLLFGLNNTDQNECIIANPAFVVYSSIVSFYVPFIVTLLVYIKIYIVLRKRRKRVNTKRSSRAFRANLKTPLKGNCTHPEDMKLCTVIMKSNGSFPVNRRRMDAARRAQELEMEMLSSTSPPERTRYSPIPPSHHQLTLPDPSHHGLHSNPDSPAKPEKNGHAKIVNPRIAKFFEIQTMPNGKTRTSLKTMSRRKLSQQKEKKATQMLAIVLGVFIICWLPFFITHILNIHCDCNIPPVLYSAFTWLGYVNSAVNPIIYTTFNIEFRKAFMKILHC
Sequence of Sigma non-opioid intracellular receptor 1 (Q60492 whole entry): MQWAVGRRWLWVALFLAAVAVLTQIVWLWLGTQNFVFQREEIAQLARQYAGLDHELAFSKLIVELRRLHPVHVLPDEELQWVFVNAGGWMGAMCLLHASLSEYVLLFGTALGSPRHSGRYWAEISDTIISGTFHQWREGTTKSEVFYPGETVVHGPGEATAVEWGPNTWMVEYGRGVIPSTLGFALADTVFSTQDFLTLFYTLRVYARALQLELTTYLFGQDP

Row | Ki [1] [nM] | Ki (D(2) dopamine receptor) [nM] | Ki [2] [nM] | Ki [3] [nM] | Ki [5] [nM] | Ki [6] [nM] | Ratio Ki (Cavia porcellus) | EC50 (PC-3 [7]) [nM] | SMILES | Activity (PC-3 [4]) [%] | Ratio Ki [8] | inhibition at 100 µM (PC-3 [9]) [%] | EC50 (PC-3 [10]) [nM]
1 | 94 | 787 | 786 | 32.8 | 194 | 63.8 | 4 | – | COc1ccc([C@H]2CC[C@@H](N3CCN(c4ccccn4)CC3)CC2)cc1 | <10 | – | – | –
2 | 74 | 1310 | 5540 | 16.7 | 240 | – | – | – | COc1cccc([C@H]2CC[C@@H](N3CCN(c4cccc5ccccc45)CC3)CC2)c1 | <10 | – | – | –
3 | 480 | 2120 | 712 | 8.15 | 369 | 242 | 45 | 19300 | COc1ccccc1[C@H]1CC[C@@H](N2CCN(c3ccccn3)CC2)CC1 | <10 | 30 | – | –
4 | 373 | 783 | > 850 | 23.5 | 7.71 | – | – | – | COc1cccc([C@H]2CC[C@@H](NCCOc3ccccn3)CC2)c1 | <10 | – | – | –
5 | – | – | – | 8.38 | – | 0.34 | – | 37700 | COc1cccc2c1CCCC2CCCN1CCN(C2CCCCC2)CC1 (configuration not stated) | – | – | – | 64200
6 | – | – | – | 7660 | – | 31.1 | – | – | Cc1ccccc1NC(=N)Nc1ccccc1C | <10 | – | 27 | –

Row | SMILES | Ki [1] [nM] | Ki (D(2) dopamine receptor) [nM] | Ki [2] [nM] | Ki [3] [nM] | Ki [5] [nM] | Ki [6] [nM] | Ratio Ki (Cavia porcellus) | EC50 (PC-3 [7]) [nM] | Activity (PC-3 [4]) [%] | Ratio Ki [8] | inhibition at 100 µM (PC-3 [9]) [%] | EC50 (PC-3 [10]) [nM]
7 | COc1cccc([C@H]2CC[C@@H](N3CCN(c4ccccc4)CC3)CC2)c1 | 183 | 2380 | 2250 | 1710 | – | – | – | – | <10 | – | – | –
8 | COc1cccc([C@H]2CC[C@@H](N3CCN(c4ccccn4)CC3)CC2)c1 | 815 | > 850 | 783 | 45.4 | 178 | 36.1 | – | – | <10 | – | – | –
9 | c1ccc(CCN2CCCCC2)cc1 | – | – | – | 595 | 309 | 194 | 0.5 | – | <10 | 0.3 | 30 | –

Reference: ChEMBL document CHEMBL1140235, “Novel 4-(4-aryl)cyclohexyl-1-(2-pyridyl)piperazines as Delta(8)-Delta(7) sterol isomerase (emopamil binding protein) selective ligands with antiproliferative activity” (J Med Chem, 2008)
